Active and inactive are the calls of the source. The rule behind the calls is not given here.
Legend:
[1] = molecular target: T1, Lysine-specific demethylase 4C (Homo sapiens) (UniProt Q9H3R0); test: Inhibition of JMJD2C-mediated H3K9 demethylation activity at 1 mM
T1 sequence (whole entry): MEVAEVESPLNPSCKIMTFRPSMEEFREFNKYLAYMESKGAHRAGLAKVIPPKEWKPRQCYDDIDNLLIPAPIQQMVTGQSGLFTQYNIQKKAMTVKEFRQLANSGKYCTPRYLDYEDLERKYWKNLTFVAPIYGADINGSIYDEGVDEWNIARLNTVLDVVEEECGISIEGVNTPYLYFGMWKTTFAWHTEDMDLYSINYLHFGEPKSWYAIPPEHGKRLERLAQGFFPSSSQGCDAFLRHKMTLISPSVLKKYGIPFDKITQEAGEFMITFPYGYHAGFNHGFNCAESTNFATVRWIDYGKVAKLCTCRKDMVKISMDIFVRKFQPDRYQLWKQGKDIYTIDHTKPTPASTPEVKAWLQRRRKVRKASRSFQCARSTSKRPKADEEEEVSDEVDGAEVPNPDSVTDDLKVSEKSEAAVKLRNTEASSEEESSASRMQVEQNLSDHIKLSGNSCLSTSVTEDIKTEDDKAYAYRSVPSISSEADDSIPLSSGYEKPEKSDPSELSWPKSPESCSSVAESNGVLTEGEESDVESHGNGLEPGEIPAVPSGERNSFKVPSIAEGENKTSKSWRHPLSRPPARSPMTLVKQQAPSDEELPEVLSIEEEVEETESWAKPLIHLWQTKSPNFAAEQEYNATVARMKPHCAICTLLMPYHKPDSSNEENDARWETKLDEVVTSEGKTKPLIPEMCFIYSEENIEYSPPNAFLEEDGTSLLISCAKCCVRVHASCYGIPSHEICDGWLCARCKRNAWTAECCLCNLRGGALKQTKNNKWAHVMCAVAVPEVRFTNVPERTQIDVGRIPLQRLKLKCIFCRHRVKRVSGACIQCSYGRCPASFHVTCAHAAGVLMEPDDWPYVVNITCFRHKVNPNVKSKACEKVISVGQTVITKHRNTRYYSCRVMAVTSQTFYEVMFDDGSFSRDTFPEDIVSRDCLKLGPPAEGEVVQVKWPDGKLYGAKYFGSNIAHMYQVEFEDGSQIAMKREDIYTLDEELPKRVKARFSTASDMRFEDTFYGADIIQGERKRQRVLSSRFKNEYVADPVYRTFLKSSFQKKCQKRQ
Procedure, shortened: (§1)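 GST fusions of JMJD2A (aa 2–350) or JMJD2C (aa 2–352), made in E. coli and purified on glutathione-agarose. Each was incubated with histones in 50 mM Hepes pH 7.4, 50 mM NaCl, 50 mM KCl, 2 mM ascorbate, 0.2 mM (NH₄)₂Fe(SO₄)₂ and α-ketoglutarate, with inhibitor in DMSO or DMSO alone, 1 h at 37 °C. Read-out was anti-H3K9me₃ Western blot with ECL; H4K20me₁ served as a control.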

[2] = molecular target: T2, Lysine-specific demethylase 4A (Homo sapiens) (UniProt O75164); test: Inhibition of JMJD2A-mediated H3K9 demethylation activity at 1 mM; procedure, shortened: as §1
T2 sequence (whole entry): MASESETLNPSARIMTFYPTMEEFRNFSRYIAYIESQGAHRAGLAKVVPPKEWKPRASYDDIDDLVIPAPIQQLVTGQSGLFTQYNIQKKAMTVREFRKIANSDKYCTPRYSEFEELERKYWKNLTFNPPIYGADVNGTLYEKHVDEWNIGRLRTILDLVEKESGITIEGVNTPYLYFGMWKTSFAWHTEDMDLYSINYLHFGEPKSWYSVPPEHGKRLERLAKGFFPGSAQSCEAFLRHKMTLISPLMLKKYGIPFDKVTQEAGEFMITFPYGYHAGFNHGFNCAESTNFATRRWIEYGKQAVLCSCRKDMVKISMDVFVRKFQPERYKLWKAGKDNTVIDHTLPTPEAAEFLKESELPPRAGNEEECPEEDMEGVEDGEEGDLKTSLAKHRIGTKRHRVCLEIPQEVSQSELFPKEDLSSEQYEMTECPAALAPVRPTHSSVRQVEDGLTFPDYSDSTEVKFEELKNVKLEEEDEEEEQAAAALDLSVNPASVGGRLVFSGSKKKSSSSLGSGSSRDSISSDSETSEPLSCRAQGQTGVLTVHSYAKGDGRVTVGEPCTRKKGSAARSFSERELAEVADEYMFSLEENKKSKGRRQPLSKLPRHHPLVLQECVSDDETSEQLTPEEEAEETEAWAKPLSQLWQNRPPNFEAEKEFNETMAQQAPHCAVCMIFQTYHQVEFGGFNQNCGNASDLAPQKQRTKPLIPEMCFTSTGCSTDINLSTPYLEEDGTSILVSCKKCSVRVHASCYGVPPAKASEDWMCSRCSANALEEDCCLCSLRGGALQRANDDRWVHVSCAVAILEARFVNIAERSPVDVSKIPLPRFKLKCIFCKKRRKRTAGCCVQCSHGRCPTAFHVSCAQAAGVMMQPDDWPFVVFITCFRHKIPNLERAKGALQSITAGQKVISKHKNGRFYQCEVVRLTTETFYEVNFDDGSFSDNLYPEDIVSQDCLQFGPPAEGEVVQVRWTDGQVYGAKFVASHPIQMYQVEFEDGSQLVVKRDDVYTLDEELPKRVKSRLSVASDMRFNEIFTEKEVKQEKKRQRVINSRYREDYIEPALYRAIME

[3] = molecular target: T1, Lysine-specific demethylase 4C (Homo sapiens); test: Inhibition of JMJD2C-mediated H3K9 demethylation activity at 3 mM; procedure, shortened: as §1
[4] = molecular target: T2, Lysine-specific demethylase 4A (Homo sapiens); test: Inhibition of JMJD2A-mediated H3K9 demethylation activity at 3 mM; procedure, shortened: as §1
[5] = molecular target: T3, Lysine-specific demethylase 4D (Homo sapiens) (UniProt Q6B0I6); test: Inhibition of JMJD2D-mediated H3K9 demethylation activity at 1 mM
T3 sequence (whole entry): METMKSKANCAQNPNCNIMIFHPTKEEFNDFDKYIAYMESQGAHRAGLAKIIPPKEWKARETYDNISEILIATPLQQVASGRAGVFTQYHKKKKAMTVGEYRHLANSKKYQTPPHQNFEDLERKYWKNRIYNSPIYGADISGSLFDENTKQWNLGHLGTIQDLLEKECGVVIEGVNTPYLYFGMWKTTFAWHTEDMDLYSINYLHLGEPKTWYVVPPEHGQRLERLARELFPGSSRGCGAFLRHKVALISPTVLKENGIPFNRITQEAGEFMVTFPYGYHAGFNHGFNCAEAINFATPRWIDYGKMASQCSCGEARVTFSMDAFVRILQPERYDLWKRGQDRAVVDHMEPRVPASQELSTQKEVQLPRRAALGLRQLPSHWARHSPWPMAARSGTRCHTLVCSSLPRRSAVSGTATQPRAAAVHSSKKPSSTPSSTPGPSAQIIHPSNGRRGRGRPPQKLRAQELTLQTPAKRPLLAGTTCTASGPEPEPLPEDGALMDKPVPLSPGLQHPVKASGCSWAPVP
Procedure, shortened: (§2)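 Full-length GST-JMJD2D, expressed in E. coli and purified on glutathione-agarose, was incubated with histones, α-ketoglutarate, 2 mM ascorbate and 0.2 mM (NH₄)₂Fe(SO₄)₂ in 50 mM Hepes pH 7.4 with 50 mM NaCl and 50 mM KCl. Inhibitor in DMSO, or DMSO alone, was present for 2 h at 37 °C. H3K9me₃ was detected by Western blot with ECL, with H4K20me₁ as a control.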

[6] = molecular target: T3, Lysine-specific demethylase 4D (Homo sapiens); test: Inhibition of JMJD2D-mediated H3K9 demethylation activity at 3 mM; procedure, shortened: as §2
[7] = molecular target: T1, Lysine-specific demethylase 4C (Homo sapiens); test: Inhibition of JMJD2C-mediated H3K9 demethylation in human 293T cells at 2.5 mM; assay type: cell-based
Procedure, shortened: (§3)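 293T cells were transfected with or without Flag-JMJD2C by calcium phosphate coprecipitation; the precipitate was washed off with PBS after 12 h. Cells were grown 12 h in DMEM + 10% FCS under 10% CO₂, then for 24 h in fresh medium containing inhibitor in DMSO or 1% DMSO. Lysates were boiled in Laemmli buffer and histone methylation was assessed by Western blotting.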

[8] = molecular target: T1, Lysine-specific demethylase 4C (Homo sapiens); test: Inhibition of JMJD2C-mediated H3K36 demethylation in human 293T cells at 2.5 mM; assay type: cell-based; procedure, shortened: as §3
[9] = molecular target: Lysine-specific demethylase 4C (Homo sapiens) (UniProt Q9H3R0); test: Inhibition of JMJD2-mediated H3K9 demethylation in human 293T cells at 2.5 mM
[10] = molecular target: T1, Lysine-specific demethylase 4C (Homo sapiens); test: Inhibition of JMJD2C-mediated H3K9 demethylation in human 293T cells at […]; assay type: cell-based; procedure, shortened: as §3
[11] = molecular target: T1, Lysine-specific demethylase 4C (Homo sapiens); test: Inhibition of JMJD2C-mediated H3K36 demethylation in human 293T cells at […]; assay type: cell-based; procedure, shortened: as §3
[12] = molecular target: Lysine-specific demethylase 4C (Homo sapiens) (UniProt Q9H3R0); test: Inhibition of JMJD2-mediated H3K36 demethylation in human 293T cells at 2.5 mM

Compound | Histone_modification [1] | Histone_modification [2] | Histone_modification [3] | Histone_modification [4] | Histone_modification [5] | Histone_modification [6] | Histone_modification [7] | Histone_modification [8] | Histone_modification [9] | Histone_modification [10] | Histone_modification [11] | Histone_modification [12]
O=C(O)CNC(=O)C(=O)O | Active | Active | Active | Active | Active | Active | – | – | – | – | – | –
COC(=O)CN(Cc1ccc(N(C)C)cc1)C(=O)C(=O)OC | – | – | – | – | – | – | inactive | inactive | Active | – | – | –
COC(=O)CCC(=O)OC | – | – | – | – | – | – | – | – | – | inactive | inactive | –
COC(=O)CNC(=O)C(=O)OC | – | – | – | – | – | – | Active | Active | Active | – | – | Active
CN(C)c1cccc(CN(CC(=O)O)C(=O)C(=O)O)c1 | inactive | inactive | Active | Active | – | Active | – | – | – | – | – | –

The remaining lines, values ahead:

Histone_modification [1] | Histone_modification [2] | Histone_modification [3] | Histone_modification [4] | Histone_modification [5] | Histone_modification [6] | Histone_modification [7] | Histone_modification [8] | Histone_modification [9] | Histone_modification [10] | Histone_modification [11] | Histone_modification [12] | Compound
inactive | inactive | Active-partial | Active-partial | Active | – | – | – | – | – | – | – | CN(C)c1ccc(CCCN(CC(=O)O)C(=O)C(=O)O)cc1
inactive | inactive | Active | Active | Active | Active | – | – | – | – | – | – | CN(C)c1ccc(CN(CC(=O)O)C(=O)C(=O)O)cc1
inactive | inactive | Active | Active | Active | Active | – | – | – | – | – | – | CN(C)c1ccc(CCN(CC(=O)O)C(=O)C(=O)O)cc1
